“Also recorded” adds a separate entry of the source.
Experiments:
[1] = biological target: T1, human c-Myc-DUSP1 (Homo sapiens, UniProt P28562); experiment: Chemical complementation assay for DUSP1; format: cell-based
T1 sequence (P28562 1-367): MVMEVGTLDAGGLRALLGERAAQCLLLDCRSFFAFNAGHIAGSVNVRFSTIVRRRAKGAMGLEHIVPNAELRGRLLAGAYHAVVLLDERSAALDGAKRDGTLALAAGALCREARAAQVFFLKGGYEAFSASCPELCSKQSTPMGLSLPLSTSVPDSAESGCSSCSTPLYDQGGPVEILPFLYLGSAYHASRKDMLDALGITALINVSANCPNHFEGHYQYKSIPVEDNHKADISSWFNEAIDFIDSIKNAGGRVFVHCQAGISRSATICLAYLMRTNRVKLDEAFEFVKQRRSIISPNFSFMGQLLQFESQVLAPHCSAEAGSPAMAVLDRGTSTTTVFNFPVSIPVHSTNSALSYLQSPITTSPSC
In short: (§1)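 Human c-Myc-tagged DUSP1 (in pcDNA3.1) or DUSP6 (in pSG5) transfected into HeLa cells, which were grown in DMEM with 10% FBS at 37 °C and 5% CO2. At 48 h, quadruplicate wells got a 15 min treatment with ten two-fold dilutions, then TPA (500 ng/ml) for 15 min. Cells were immunostained for pERK and c-Myc. IC50 came from a four-parameter logistic fit of KS values versus concentration.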

[2] = tested on: zebrafish embryos; experiment: Hatching study in zebrafish embryos; format: in vivo; conditions: 6 hour exposure followed by washout; for embryos hatched (in words): exposure at their EC50 (1: 10 μM, 7: 5 μM)
[3] = tested on: Recombinant His-tagged Dusp6; experiment: In vitro OMFP phosphatase assay, ERK2 induced activation of DUSP6; format: biochemical; conditions: 100 μM compound, with recombinant ERK2, OMFP substrate
In short: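 Recombinant His-tagged Dusp6 (250 ng), expressed in bacteria, was preincubated with 100 μM test compound. Recombinant ERK2 (210 ng) was added, then OMFP substrate (100 μM). Fluorescence (485/525 nm) was read every 10 min for 1 h at room temperature. Percent inhibition was taken at 10 min, within the linear range, from three independent experiments (mean ± SD). Vanadate was the positive control; one-way ANOVA with Tukey post hoc test.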

[4] = biological target: T2, human c-Myc-DUSP6 (Homo sapiens, UniProt Q16828); experiment: Chemical complementation assay for DUSP6; format: cell-based
T2 sequence (Q16828 1-381): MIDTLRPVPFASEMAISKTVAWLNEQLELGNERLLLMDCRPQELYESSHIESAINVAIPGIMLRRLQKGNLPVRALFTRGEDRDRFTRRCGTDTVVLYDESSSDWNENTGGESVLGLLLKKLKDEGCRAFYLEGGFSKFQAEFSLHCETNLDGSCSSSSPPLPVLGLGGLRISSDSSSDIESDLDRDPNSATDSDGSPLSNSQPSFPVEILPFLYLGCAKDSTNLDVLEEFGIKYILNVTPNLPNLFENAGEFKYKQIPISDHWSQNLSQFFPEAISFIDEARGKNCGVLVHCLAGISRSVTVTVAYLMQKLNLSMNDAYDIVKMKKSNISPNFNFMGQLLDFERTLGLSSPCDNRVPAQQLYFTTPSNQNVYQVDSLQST
In short: as §1

[5] = tested on: DUSP; conditions: bacterially produced recombinant protein, no ERK; cited from earlier work
[6] = tested on: FGF signaling; experiment: FGF reporter activation in Tg; format: in vivo, zebrafish; conditions: for in vivo FGF hyperactivation activity (in words): Tg(dusp6:EGFP)pt6 embryos, SAR statement relative to 1
In short: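 Compound was added from 100X DMSO stocks (1% DMSO final). Time course was imaged hourly for 6 h; dose-response was read at 5 h. Embryos were anaesthetised with MS222 (40 μg/ml) and imaged at 4X (488/525 nm).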

[7] = tested on: EA.hy926 cells; experiment: Cytotoxicity in cultured EA.hy926 cells; format: cell-based; conditions: six hours, concentrations up to 50 μM
In short: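 EA.hy926 endothelial hybridoma cells were kept in DMEM with 10% FBS and 2 mM glutamine, plated at 10,000/well and allowed to attach overnight. They were exposed for 6 h to five-point 1/3 dilution gradients, with phenylarsine oxide as positive control. Live cells were stained with propidium iodide (1 μg/ml) and Hoechst 33342 (10 μg/ml), then imaged. Scored per field: nuclei count, nuclear condensation, % PI-positive cells.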

[8] = HeLa chemical complementation assay

Structure (SMILES) | suppression of ERK-stimulated activation of DUSP6 (in words) [3] | in vivo FGF hyperactivation activity (in words) [6] | also measured
O=C1/C(=C/c2ccccc2)C(NC2CCCCC2)c2ccccc21 (stereo not shown) [Compound 1, (E)-2-benzylidene-3-(cyclohexylamino)-2,3-dihydro-1H-inden-1-one] | significantly suppressed activation of DUSP6 | – | IC50 [1]: 8 ± 0.6 µM; embryos hatched (in words) [2]: no embryos hatched; IC50 [4]: 13.3 ± 1.8 µM; antiphosphatase activity in traditional biochemical assay (in words) [5]: lacked antiphosphatase activity; time at which GFP expression reached a maximum ([6]; 20 μM, 24 hpf embryos, stable for an additional hour): 5 h; concentration of maximal FGF reporter activation ([6]; 5 hour time point, declined at higher concentrations): 20 µM
O=C1C(=Cc2ccccc2)C(Nc2ccccc2)c2ccccc21 (stereo not shown) [Compound 4] | – | abolished activity | –
O=C1/C(=C/c2ccccc2)C(N2CCOCC2)c2ccccc21 (stereo not shown) [Compound 7] | significantly suppressed activation of DUSP6 | maximal activity | embryos hatched (in words) [2]: no embryos hatched
O=C1C(=Cc2ccc(Cl)cc2)C(NC2CCCCC2)c2ccccc21 (stereo not shown) [Compound 15] | – | did not substantially change activity compared to 1 | –
O=C1C(=Cc2ccc(Cl)c(Cl)c2)C(NC2CCCCC2)c2ccccc21 (stereo not shown) [Compound 16] | – | did not substantially change activity compared to 1 | –
O=C1/C(=C/c2ccccc2)C(NC2CCCCC2)c2cc(Br)ccc21 (stereo not shown) [Compound 19] | significantly suppressed activation of DUSP6 | tolerated | embryos hatched by 56 hpf ([2]; 20 μM (two times the EC50 for FGF activation)): 100%; cellular toxicity (in words) [7]: devoid of cellular toxicity
COc1ccc(/C=C2/C(=O)c3ccccc3C2N2CCOCC2)cc1 (stereo not shown) [Compound 24] | – | inactive; also recorded: abolished the activity | DUSP1 inhibition in mammalian cells (in words) [1, 8]: lacked antiphosphatase activity; DUSP6 inhibition in mammalian cells (in words) [4, 8]: lacked antiphosphatase activity
OC1C(=Cc2ccccc2)C(NC2CCCCC2)c2ccccc21 (stereo not shown) [Compound 31, 2-benzylidene-3-cyclohexylaminoindan-1-ol] | insignificant | abolished activity | –

From article PMC4118675 (Chembiochem : a European journal of chemical biology, 2014)
